Measured values: ChEMBL document CHEMBL1828628, “Discovery of a tetrahydroisoquinoline-based hydroxamic acid derivative (ZYJ-34c) as histone deacetylase inhibitor with potent oral antitumor activities” (J Med Chem, 2011)
Calls of active or inactive are those of the source. No cut-off for these calls is given here.

Key:
H22 [1] = experiment: Antitumor activity against mouse H22 cells xenografted in Kunming mouse assessed as reduction of pulmonary metastatic nodes in lungs at 60 mg/kg, po qd for 14 days; format: functional, organism-based; parameters: dose 60 mg/kg
PC-3 = experiment: Antiproliferative activity against human PC3 cells after 48 hrs by MTT assay; format: functional, cell-based; details: PC-3, 48 h
MDA-MB-231 [2] = experiment: Antitumor activity against human MDA-MB-231 cells xenografted in BALB/c nu mouse assessed as tumor growth inhibition at 60 mg/kg, ip qd for 19 days relative to control; format: functional; details: route intraperitoneal
Summary of the method: (§1)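 Female athymic BALB/c-nu mice, 5–6 weeks old, were inoculated subcutaneously in the right flank with RPMI1640/10% FBS-cultured tumor cells (5 × 10^6 for MDA-MB-231). At about 100 mm3 (~10 days), mice were randomized 6 per group and dosed orally or intraperitoneally for 19 days. Vehicle controls received PBS containing DMSO. TGI = (control − treated mean tumor weight)/control mean tumor weight, at end of treatment.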

MCF7 = experiment: Antiproliferative activity against human MCF7 cells after 48 hrs by MTT assay; format: functional, cell-based; details: MCF7, 48 h
Mus musculus [3] = experiment: Toxicity in mouse H22 cells xenografted Kunming mouse assessed as signs of organ toxicity at 90 mg/kg, po qd for 19 days; format: organism-based; parameters: dose 90 mg/kg, route oral; details: in vivo, 456 h
Mus musculus [4] = experiment: Toxicity in mouse H22 cells xenografted Kunming mouse assessed as signs of organ toxicity at 60 mg/kg, po qd for 19 days; format: organism-based; parameters: dose 60 mg/kg, route oral; details: in vivo, 456 h
MDA-MB-231 [5] = experiment: Antiproliferative activity against human MDA-MB-231 cells after 48 hrs by MTT assay; format: functional, cell-based; details: MDA-MB-231, 48 h
Summary of the method: (§2)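 Cells kept in RPMI1640 with 10% FBS at 37 °C, 5% CO2. Cells were passaged into 96-well plates the day before dosing and left ≥4 h before compound addition. Exposure was 48 h, then 0.5% MTT for 4 h. Formazan was extracted with DMSO for 15 min and read at 570 nm. IC50 was derived from inhibition ratios; mean of three experiments.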

HCT-116 [6] = experiment: Antiproliferative activity against human HCT116 cells after 48 hrs by MTT assay; format: functional, cell-based; details: HCT-116, 48 h; summary of the method: as §2
MDA-MB-231 [7] = experiment: Antitumor activity against human MDA-MB-231 cells xenografted in BALB/c nu mouse assessed as tumor growth inhibition at 90 mg/kg, po qd for 19 days relative to control; format: functional
Mus musculus [8] = experiment: Toxicity in human HCT116 cells xenografted BALB/c nu mouse assessed as signs of organ toxicity at 90 mg/kg, po qd for 19 days; format: organism-based, HCT-116; parameters: dose 90 mg/kg, route oral; details: in vivo, 456 h
Mus musculus [9] = experiment: Toxicity in human HCT116 cells xenografted BALB/c nu mouse assessed as change in body weight at 90 mg/kg, po qd for 19 days; format: organism-based, HCT-116; parameters: dose 90 mg/kg, route oral; details: in vivo, 456 h
Summary of the method: (§3)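 Female BALB/c-nu mice, 5–6 weeks old, bearing subcutaneous right-flank xenografts. Mice were randomized 6 per group at about 100 mm3 tumor size. Dosing was oral or intraperitoneal for 19 days; controls received an equal volume of PBS containing DMSO. Body weight was monitored regularly during treatment, and tumors were measured by caliper every three days.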

HL-60 = experiment: Antiproliferative activity against human HL60 cells after 48 hrs by MTT assay; format: functional, cell-based; details: HL-60, 48 h; summary of the method: as §2
[10] = biological target: 72 kDa type IV collagenase (Homo sapiens) (UniProt P08253); experiment: Inhibition of MMP2
Chain of 72 kDa type IV collagenase (Homo sapiens) (P08253 110-660 limits assumed): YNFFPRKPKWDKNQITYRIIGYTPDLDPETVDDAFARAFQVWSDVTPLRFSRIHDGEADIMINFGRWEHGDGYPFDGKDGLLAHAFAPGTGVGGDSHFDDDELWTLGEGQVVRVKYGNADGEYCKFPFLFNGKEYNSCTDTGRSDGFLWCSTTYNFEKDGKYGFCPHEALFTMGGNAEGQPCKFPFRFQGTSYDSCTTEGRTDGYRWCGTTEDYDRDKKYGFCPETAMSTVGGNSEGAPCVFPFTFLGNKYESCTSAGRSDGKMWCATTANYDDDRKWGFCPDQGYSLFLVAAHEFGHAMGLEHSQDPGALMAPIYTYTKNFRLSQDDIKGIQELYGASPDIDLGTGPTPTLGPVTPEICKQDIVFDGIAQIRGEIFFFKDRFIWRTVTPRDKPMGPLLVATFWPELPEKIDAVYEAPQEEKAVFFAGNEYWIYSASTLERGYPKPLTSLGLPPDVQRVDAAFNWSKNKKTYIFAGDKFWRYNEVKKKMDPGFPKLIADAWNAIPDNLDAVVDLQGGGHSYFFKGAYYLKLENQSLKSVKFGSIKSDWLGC

Mus musculus [11] = experiment: Toxicity in mouse H22 cells xenografted Kunming mouse assessed as change in body weight at 60 mg/kg, po qd for 19 days; format: organism-based; parameters: dose 60 mg/kg, route oral; details: in vivo, 456 h
HCT-116 [12] = experiment: Antitumor activity against human HCT116 cells xenografted in BALB/c nu mouse assessed as tumor growth inhibition administered as po qd for 19 days relative to control; format: functional, organism-based; summary of the method: as §1
K562 = experiment: Antiproliferative activity against human K562 cells after 48 hrs by MTT assay; format: functional, cell-based; details: K562, 48 h; summary of the method: as §2
NB-4 = experiment: Antiproliferative activity against human NB4 cells after 48 hrs by MTT assay; format: functional, cell-based; details: NB-4, 48 h; summary of the method: as §2
Mus musculus [13] = experiment: Toxicity in human MDA-MB-231 cells xenografted BALB/c nu mouse assessed as change in body weight at 90 mg/kg, po qd for 19 days; format: organism-based; parameters: dose 90 mg/kg, route oral; details: in vivo, 456 h; summary of the method: as §3
H22 [14] = experiment: Antitumor activity against mouse H22 cells xenografted in Kunming mouse assessed as reduction of pulmonary metastatic nodes in lungs at 90 mg/kg, po qd for 14 days; format: functional, organism-based; parameters: dose 90 mg/kg
[15] = Stability in artificial gastric juice; format: physicochemical; details: simulated gi fluid
Mus musculus [16] = experiment: Toxicity in human MDA-MB-231 cells xenografted BALB/c nu mouse assessed as signs of organ toxicity at 90 mg/kg, ip qd for 19 days; format: organism-based; parameters: dose 90 mg/kg, route intraperitoneal; details: in vivo, 456 h
MDA-MB-231 [17] = experiment: Cell cycle arrest in human MDA-MB-231 cells assessed as accumulation at G2 phase at 2 to 5 uM after 48 hrs using propidium iodide staining by flow cytometric analysis; format: functional, cell-based
Summary of the method: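 MDA-MB-231 cells were seeded at 4 × 10^5 per well and incubated overnight, then treated for 48 h. Cells were fixed overnight in 70% ethanol phosphate buffer and washed twice with PBS. They were treated with DNase-free RNase A (1 mg/mL) for 30 min, then stained with propidium iodide for 30 min in the dark at room temperature. DNA content was read by FACScan flow cytometry.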

Mus musculus [18] = experiment: Toxicity in human HCT116 cells xenografted BALB/c nu mouse assessed as signs of organ toxicity at 60 mg/kg, po qd for 19 days; format: organism-based, HCT-116; parameters: dose 60 mg/kg, route oral; details: in vivo, 456 h
HCT-116 [19] = experiment: Antitumor activity against human HCT116 cells xenografted in BALB/c nu mouse assessed as tumor growth inhibition at 60 mg/kg, po qd for 19 days relative to control; format: functional; summary of the method: as §1
Mus musculus [20] = experiment: Toxicity in human MDA-MB-231 cells xenografted BALB/c nu mouse assessed as change in body weight at 90 mg/kg, ip qd for 19 days; format: organism-based; parameters: dose 90 mg/kg, route intraperitoneal; details: in vivo, 456 h; summary of the method: as §3
Histone deacetylase = experiment: Inhibition of HDAC in human HeLa cell nuclear extracts using Boc-Lys (acetyl)-AMC as substrate after 30 mins by fluorescence assay; format: protein assay
Summary of the method: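 Enzyme (HeLa nuclear extract, HDAC6 or HDAC8) preincubated 5 min with a series of compound concentrations. Fluorogenic Boc-Lys(acetyl)-AMC substrate then added and incubated 37 °C for 30 min. Reaction stopped with developer containing trypsin and TSA, 20 min at 37 °C. Fluorescence read at ex 390/em 460 nm. Inhibition taken relative to control wells; IC50 from regression of concentration/inhibition data.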

MDA-MB-231 [21] = experiment: Antitumor activity against human MDA-MB-231 cells xenografted in BALB/c nu mouse assessed as tumor growth inhibition at 90 mg/kg, ip qd for 19 days relative to control; format: functional; details: route intraperitoneal
[22] = biological target: Aminopeptidase N (Homo sapiens) (UniProt P15144); experiment: Inhibition of aminopeptidase N
Chain of Aminopeptidase N (Homo sapiens) (P15144 whole entry): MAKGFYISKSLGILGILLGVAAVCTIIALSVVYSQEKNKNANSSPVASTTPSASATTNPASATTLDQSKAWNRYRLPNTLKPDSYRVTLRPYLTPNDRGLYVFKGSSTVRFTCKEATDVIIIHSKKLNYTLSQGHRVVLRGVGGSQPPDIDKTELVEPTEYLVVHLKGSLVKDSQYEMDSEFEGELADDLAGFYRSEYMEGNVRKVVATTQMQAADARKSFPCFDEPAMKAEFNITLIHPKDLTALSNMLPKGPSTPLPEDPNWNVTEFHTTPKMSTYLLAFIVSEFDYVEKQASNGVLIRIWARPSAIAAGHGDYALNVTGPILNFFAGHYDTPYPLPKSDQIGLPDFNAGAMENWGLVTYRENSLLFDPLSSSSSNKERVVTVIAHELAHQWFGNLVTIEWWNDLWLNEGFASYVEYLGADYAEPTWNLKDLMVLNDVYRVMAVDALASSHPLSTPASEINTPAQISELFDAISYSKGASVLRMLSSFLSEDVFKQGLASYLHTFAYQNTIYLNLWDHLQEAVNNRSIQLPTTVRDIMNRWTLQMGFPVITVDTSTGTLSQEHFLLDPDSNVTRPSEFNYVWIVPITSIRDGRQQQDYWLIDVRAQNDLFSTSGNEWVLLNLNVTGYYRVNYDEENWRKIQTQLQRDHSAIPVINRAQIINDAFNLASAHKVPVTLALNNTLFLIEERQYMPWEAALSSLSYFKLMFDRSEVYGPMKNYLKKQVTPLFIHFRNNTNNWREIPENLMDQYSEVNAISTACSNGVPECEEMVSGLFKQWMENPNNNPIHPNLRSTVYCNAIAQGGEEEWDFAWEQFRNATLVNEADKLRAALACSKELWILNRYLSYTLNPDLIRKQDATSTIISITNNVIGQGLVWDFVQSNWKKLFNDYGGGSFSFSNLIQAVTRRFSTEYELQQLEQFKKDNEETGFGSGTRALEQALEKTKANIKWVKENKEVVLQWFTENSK

Mus musculus [23] = experiment: Toxicity in human MDA-MB-231 cells xenografted BALB/c nu mouse assessed as signs of organ toxicity at 60 mg/kg, ip qd for 19 days; format: organism-based; parameters: dose 60 mg/kg, route intraperitoneal; details: in vivo, 456 h
[24] = Mus musculus, MDA-MB-231, ip, 456 h, read-out: TGI

- IC50 (PC-3): 830 nM
- IC50 (MCF7): 3200 nM
- IC50 (MDA-MB-231 [5]): 580 nM
- IC50 (HCT-116 [6]): 770 nM
- IC50 (HL-60): 65800 nM
- inhibition [10]: inactive
- IC50 (K562): 3470 nM
- Stability [15]: Stable
- IC50 (Histone deacetylase): 52 nM
- inhibition [22]: Active
SMILES: CC[C@H](C)[C@H](NC(=O)CC(C)(C)C)C(=O)N1Cc2cc(OCC(=O)NO)ccc2C[C@H]1C(=O)Nc1ccc(OC)cc1
- Activity (H22 [1]): Active
- inhibition in vivo at 60 mg/kg (MDA-MB-231 [2]; [24]): 45%
- T/C (MDA-MB-231 [2]): 62%
- Activity (Mus musculus [3]): Non-toxic
- Activity (Mus musculus [4]): Non-toxic
- T/C (MDA-MB-231 [7]): 30%
- inhibition in vivo at 90 mg/kg (MDA-MB-231 [7]; Mus musculus, MDA-MB-231, 456 h, read-out: TGI): 66%
- Activity (Mus musculus [8]): Non-toxic
- Activity (Mus musculus [9]): Non-toxic
- Activity (Mus musculus [11]): Non-toxic
- TGI (HCT-116 [12]): Dose-dependent effect
- IC50 (NB-4): 2690 nM
- Activity (Mus musculus [13]): Non-toxic
- Activity (H22 [14]): Active
- Activity (Mus musculus [16]): Non-toxic
- Activity (MDA-MB-231 [17]): Active
- Activity (Mus musculus [18]): Non-toxic
- T/C (HCT-116 [19]): 85%
- inhibition in vivo at 60 mg/kg (HCT-116 [19]; Mus musculus, HCT-116, 456 h, read-out: TGI): 32%
- Activity (Mus musculus [20]): Non-toxic
- inhibition in vivo at 90 mg/kg (MDA-MB-231 [21]; [24]): 51%
- T/C (MDA-MB-231 [21]): 37%
- Activity (Mus musculus [23]): Non-toxic
